ARFGAP1 inh: inhibitors of rat ARFGAP1 GAP activity, primary screen, biochemical, fluorescence polarization, GDP tracer | Arfgap1-stimulated ARF1 GTP hydrolysis, GDP FP detection | inhibition, % at 16.5 µM | 360,000 compounds, 0.26% hits;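 active means inhibition above a per-plate limit, mean inhibition of low control wells plus 3 SD, cut at about 25% in these data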;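 further: 0% = DMSO wells with enzyme and 100% = wells lacking Arfgap1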
Target sequence (Q62848 1-136 limits assumed): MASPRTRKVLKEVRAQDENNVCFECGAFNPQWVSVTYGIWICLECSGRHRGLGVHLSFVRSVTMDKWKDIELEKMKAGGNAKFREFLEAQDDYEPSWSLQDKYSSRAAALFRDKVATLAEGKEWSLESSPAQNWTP
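system = rat Arfgap1 catalytic domain, aa 1-136 | technique = FP, GDP Alexa 633 tracer displaced from anti-GDP antibody, 620/688 nm | compound = one concentration, 16.5 µM, DMSO 1.26% | medium = HEPES-based buffer, pH 7.5 | timing = compound-enzyme preincubation 20 min, reaction 120 min, detection 60 min, 25 °C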
ASAP1 inh: inhibitors of human ASAP1 ArfGAP activity, primary screen, biochemical, fluorescence polarization; Arf-GAP with SH3 domain, ANK repeat and PH domain-containing protein 1 (Homo sapiens), …; ASAP1-stimulated ARF1 GTP hydrolysis, GDP FP detection; inhibition, % at 16.5 µM; 360,000 compounds, 0.19% hits; in the data active means inhibition above about 25%;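 further: 0% = vehicle with enzyme and substrate and 100% = no enzyme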
Target sequence (Q9ULH1 325-724 limits assumed): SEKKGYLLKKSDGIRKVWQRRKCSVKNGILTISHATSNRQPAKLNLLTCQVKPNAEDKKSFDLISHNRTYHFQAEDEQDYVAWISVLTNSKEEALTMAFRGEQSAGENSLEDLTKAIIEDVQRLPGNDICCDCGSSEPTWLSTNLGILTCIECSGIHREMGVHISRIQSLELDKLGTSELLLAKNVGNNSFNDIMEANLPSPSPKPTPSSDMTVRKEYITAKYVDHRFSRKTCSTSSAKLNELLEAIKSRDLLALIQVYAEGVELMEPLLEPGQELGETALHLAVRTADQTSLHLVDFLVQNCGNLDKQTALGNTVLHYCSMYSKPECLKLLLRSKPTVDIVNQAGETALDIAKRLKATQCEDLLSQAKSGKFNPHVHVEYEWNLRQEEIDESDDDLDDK
rCAG binder: binders of r(CAG) RNA repeats, primary screen, biochemical, fluorescence; r(CAG) RNA repeat, TO-PRO-1 dye displacement fluorescence; inhibition, % at 3 µM; 370,000 compounds, 1.3% hits;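 active means inhibition above the plate cutoff, the mean of all test compounds on that plate plus 3 SD, cut at about 35% in these data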;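 further: 0% = DMSO alone and 100% = 100 µM mitoxantrone as full dye displacement; higher means more dye released from RNA so lower well fluorescence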
NadD block: inhibitors of S. aureus NadD, primary screen, biochemical, colorimetric, uHTS; inhibition, % at 20 µM; 360,000 compounds, 0.78% hits; AID 602399, 2012; purified NadD enzyme, colorimetric absorbance read-out; Nicotinate-nucleotide adenylyltransferase NadD (Staphylococcus aureus N315); in the data active means inhibition above about 26%
ASAP1 inh confirm: ASAP1 GAP activity inhibitors, confirmation, biochemical, fluorescence polarization, human, triplicate; 620 compounds, 37% hits; AID 624431, 2012; shares compounds with ASAP1 inh; ASAP1-stimulated Arf1 GTPase, GDP fluorescence polarization; inhibition, % at 16.5 µM;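 active means mean inhibition over triplicates exceeds the hit threshold derived for the earlier primary screening run, cut at about 25% in these data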
ARFGAP1 inh conf: ARFGAP1 inhibitor hit confirmation, biochemical, fluorescence polarization, triplicate; AID 651608, 2012; inhibition, % at 16.5 µM; ARFGAP1-stimulated ARF1 GTP hydrolysis, GDP tracer FP; 890 compounds, 30% hits; shares compounds with ARFGAP1 inh;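 active means average inhibition over triplicates above the hit cutoff set in the earlier primary screen, cut at about 25% in these data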;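 further: 0% = Arfgap1 plus ARF1-GTP with DMSO and 100% = wells lacking Arfgap1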
* hit, by the source's call; . = no result shown; + = active, no number. Shown are actives, neighbours in structure and some others; about 2.2% of the full set was active somewhere.

SMILES	ARFGAP1 inh	ASAP1 inh	rCAG binder	NadD block	ASAP1 inh confirm	ARFGAP1 inh conf
O=S(=O)(Nc1ccc(S(=O)(=O)Nc2ncccn2)cc1)c1ccc(Cl)cc1	-2.6	5.2	2.2	0.6	.	.
O=C(Cn1cncc1-c1ccc([N+](=O)[O-])cc1)Nc1cccc2ccccc12	41.3*	28.3*	14.6	8.6	37.2*	45.7*
O=C(CCc1ccccc1)N[C@H]1[C@@H](OC(=O)c2cnccn2)CCC[C@@]12C(=O)N(Cc1ccccc1)c1ccccc12	.	.	2.6	.	.	.
COc1ccc(-n2nc(C(=O)NCC(=O)NCc3ccc(F)cc3)c3ccccc3c2=O)cc1OC	138.9*	43.3*	2.4	-3.0	49.3*	88.1*
CCOC(=O)CC[C@H]1CC[C@]2(CCCN(C(=O)c3ccno3)C2)O1	.	.	0.5	.	.	.
CC[n+]1ccc(/C=C/c2ccc(N(C)C)cc2)c2ccccc21	37.4*	43.4*	20.5	-1.7	52.6*	50.4*
COC(=O)c1ccc(NC(=O)c2cn(-c3ccccc3)nc2-c2ccncc2)cc1	29.5*	30.7*	10.3	6.9	51.0*	61.2*
CC[C@@H](CCCCCC#N)CCC(=O)N(c1ccccc1)c1ccccc1	.	.	2.3	.	.	.
COc1cc(/C=C/C(=O)Nc2ccc3nc4n(c(=O)c3c2)CCCC4)cc(OC)c1OC	25.2*	27.5*	4.0	-8.1	43.1*	37.8*
O=C(c1cc(Cl)cc(Cl)c1)N1CCC(Oc2cccnc2)CC1	.	.	-1.7	.	.	.
Cc1cc(N2CCN(C)CC2)nc2ccc(NC(=O)c3cccnc3Cl)cc12	29.1*	49.5*	-3.5	-6.4	25.4*	27.7*
Cc1ccc2nc(SCC(=O)N3CCC(C)CC3)nc(=O)n2c1	62.0*	36.8*	-4.5	-4.7	42.9*	69.2*
CC(=O)NC1CCCCN(C(C)C)C1=O (stereo not drawn)	.	.	2.1	.	.	.
O=C(Nc1ccc(N2CCCC2)cc1)c1cc2ccccc2o1	77.3*	43.4*	16.2	23.8	145.9*	6.0
O=C(COC(=O)c1cccs1)NCc1ccco1	0.6	0.3	5.8	-1.6	.	.
O=c1[nH]c(Nc2ccccc2Cl)cc2ccccc12	29.2*	47.9*	1.9	1.5	7.8	4.8
CCCCCCCCN1C(=O)[C@@H](CC(=O)N2CCCC2)C[C@@]2(C(=O)OC)C1=C[C@H](COCc1ccccc1)O[C@@H]2C	.	.	-0.6	.	.	.
CC(=O)c1ccc(NC(=O)c2cn(-c3ccccc3)nc2-c2ccncc2)cc1	-10.0	6.3	1.1	7.7	.	.
Nc1ccc2nc(-c3cccc(-c4nc5ccc(N)cc5[nH]4)n3)[nH]c2c1	+	+	15.0	13.4	+	+
O=C(COc1ccc2oc(-c3ccco3)cc(=O)c2c1)N1CCCCC1	80.5*	32.3*	-0.6	-3.0	41.6*	71.6*
COc1ccc([N+](=O)[O-])cc1NC(=O)c1ccc(Br)s1	36.1*	38.0*	10.5	3.6	53.7*	67.8*
O=C(Nc1ccc(-c2cc3ccccc3oc2=O)c(Cl)c1)c1cccnc1	62.5*	46.0*	0.9	-3.3	58.7*	81.7*
COCC(=O)N1C[C@H]2CON(C)[C@H]2C[C@H]1c1cccc(-c2cc(Cl)cc(Cl)c2)c1	2.9	7.0	6.1	.	.	.
O=c1c2ccccc2nc2n1CCC2	-8.4	-4.3	-0.6	11.9	.	.
COc1ccc(/C=N\NC(=O)c2cc3c(ccc4ccccc43)o2)cc1O	27.9*	72.5*	10.5	-3.3	95.7*	75.9*
SMILES	ARFGAP1 inh	ASAP1 inh	rCAG binder	NadD block	ASAP1 inh confirm	ARFGAP1 inh conf
COc1ccc(-n2c(COc3ccccc3)nnc2SCC(=O)Nc2ccc3c(c2)OCCO3)cc1	.	.	2.9	.	.	.
CC(=O)c1cccc(NC(=O)c2cccc3c(-c4cccnc4)coc23)c1	25.5*	34.6*	4.4	3.4	26.3*	29.2*
CC(=O)c1nn(-c2ccc(Cl)cc2)c(=O)[nH]c1=O	0.7	-4.1	5.0	-6.7	.	.
Cc1ccc(-c2nn(-c3ccccc3)cc2/C=C/C(=O)Nc2nccs2)cc1	52.1*	34.0*	2.1	15.9	23.9	68.2*
O=C(Nc1cccc(-c2cn3ccccc3n2)c1)c1cc2ccccc2oc1=O	47.0*	35.6*	0.7	5.8	62.1*	72.3*
COc1cccc(OC)c1-c1nn2c(-c3cc(-c4ccccc4)n[nH]3)nnc2s1	130.1*	129.4*	12.3	52.5*	167.4*	182.5*
COc1ccc(/C=N\NC(=O)c2ccc([N+](=O)[O-])c(C)c2)cc1COc1ccccc1C(N)=O	78.5*	47.4*	14.2	18.9	87.8*	122.9*
Cc1ccc(S(=O)(=O)N2CCN(c3ccc([N+](=O)[O-])c(Sc4nncn4C)c3)CC2)cc1	0.8	3.1	2.7	11.9	.	.
Cc1cc([N+](=O)[O-])c(C)cc1-c1ccc(/C=N/NC(=O)Cn2nnnc2N)o1	67.0*	64.6*	11.0	13.3	1.0	35.1*
COc1ccc(/C=C2\Oc3cc(OCC(=O)N4CCC(C(=O)O)CC4)ccc3C2=O)c(OC)c1OC	31.3*	32.3*	21.8	8.8	34.6*	40.9*
O=C(O)CSc1cc(NS(=O)(=O)c2cccc([N+](=O)[O-])c2)c2ccccc2c1O	25.1*	27.6*	26.8	8.6	13.8	-9.2
COc1ccc(NC(=O)c2cc(C3CCCCN3S(=O)(=O)c3cn(C)cn3)on2)c(C)c1 (stereo not drawn)	4.3	-1.8	2.2	3.1	.	.
Cc1ccccc1S(=O)(=O)Cc1ccc(C(=O)NC(C)c2ccc3c(c2)OCCO3)o1 (stereo not drawn)	-1.1	12.2	6.2	-2.2	.	.
CC(C)CN1CN2CCc3ccccc3C2CS1(=O)=O (stereo not drawn)	.	.	-0.1	.	.	.
O=c1c2ccccc2c(=O)n(-c2ccccc2)n1CCCCBr	6.9	-8.7	-6.6	-1.7	.	.
O=C(Nc1cccc(-c2cnc3ccccc3n2)c1)c1cccc(NC(=O)c2ccco2)c1	100.7*	101.8*	21.4	14.9	90.7*	126.5*
COc1ccc(-n2nnnc2SCC(=O)c2ccc3c(c2)OCCO3)c(OC)c1	59.1*	52.7*	-4.3	-6.4	50.6*	134.9*
COc1ccc(/C=N/NC(=O)c2cc3c(ccc4ccccc43)o2)cc1OC	75.6*	102.1*	3.5	-8.2	114.9*	82.0*
Oc1ccc(-c2csc(Nc3ccccn3)n2)cc1O	5.5	6.7	26.4	2.8	.	.
Cc1ccc(CNC(=O)C2CCCN(S(=O)(=O)c3ccc(F)cc3)C2)cc1 (stereo not drawn)	17.6	1.4	-8.3	-0.3	.	.
